ChEMBL document CHEMBL1136094, “Novel, potent and selective cyclin D1/CDK4 inhibitors: indolo[6,7-a]pyrrolo[3,4-c]carbazoles” (Bioorg Med Chem Lett, 2003)

Tests used:
Set-up in all cases: scale not given: the % may be the effect or the level left
[1] = molecular target: Dual specificity mitogen-activated protein kinase kinase 7 (Homo sapiens) (UniProt O14733); assay: Inhibition of MKK7-beta kinase at 500 nM
Procedure, shortened: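 Panel profiling of isolated kinases with inhibitor at 100 nM and 500 nM. […] Remaining kinase activity is expressed as % of control and is the mean of duplicate assays.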

[2] = molecular target: Mitogen-activated protein kinase 8 (Homo sapiens) (UniProt P45983); assay: Inhibition of c-Jun N-terminal kinase 1-alpha 1 at 100 nM
Procedure, shortened: (§1)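 Panel of 39 kinases, each tested at 100 and 500 nM inhibitor. […] Activity is expressed as % of control and is the mean of duplicate assays.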

[3] = molecular target: Protein kinase C theta type (Homo sapiens) (UniProt Q04759); assay: Inhibition of Protein kinase C theta at 500 nM; procedure, shortened: as §1
[4] = molecular target: Dual specificity mitogen-activated protein kinase kinase 1 (Homo sapiens) (UniProt Q02750); assay: Inhibition of Mitogen activated protein kinase kinase kinase 1 at 500 nM
[5] = molecular target: RAF proto-oncogene serine/threonine-protein kinase (Homo sapiens) (UniProt P04049); assay: Inhibition of RAF proto-oncogene serine/threonine-protein kinase at 100 nM; procedure, shortened: as §1
Chain of RAF proto-oncogene serine/threonine-protein kinase (Homo sapiens) (P04049 whole entry): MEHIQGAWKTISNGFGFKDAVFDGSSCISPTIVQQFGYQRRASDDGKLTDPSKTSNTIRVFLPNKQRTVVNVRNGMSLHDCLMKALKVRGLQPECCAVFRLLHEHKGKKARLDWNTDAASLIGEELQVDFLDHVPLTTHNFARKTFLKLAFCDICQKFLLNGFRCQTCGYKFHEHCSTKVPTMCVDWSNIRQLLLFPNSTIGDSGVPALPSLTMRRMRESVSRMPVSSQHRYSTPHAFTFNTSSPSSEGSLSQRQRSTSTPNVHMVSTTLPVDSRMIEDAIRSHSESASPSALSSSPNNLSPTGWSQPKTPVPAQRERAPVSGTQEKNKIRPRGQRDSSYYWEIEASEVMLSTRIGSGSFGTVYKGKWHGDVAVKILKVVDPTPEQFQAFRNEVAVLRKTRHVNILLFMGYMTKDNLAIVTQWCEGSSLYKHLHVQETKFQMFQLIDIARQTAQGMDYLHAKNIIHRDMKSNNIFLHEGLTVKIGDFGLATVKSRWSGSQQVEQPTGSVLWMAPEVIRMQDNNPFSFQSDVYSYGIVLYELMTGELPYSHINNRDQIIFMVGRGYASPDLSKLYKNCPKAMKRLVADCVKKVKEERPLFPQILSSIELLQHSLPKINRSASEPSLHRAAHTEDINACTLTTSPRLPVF

Chain of Dual specificity mitogen-activated protein kinase kinase 1 (Homo sapiens) (Q02750 whole entry): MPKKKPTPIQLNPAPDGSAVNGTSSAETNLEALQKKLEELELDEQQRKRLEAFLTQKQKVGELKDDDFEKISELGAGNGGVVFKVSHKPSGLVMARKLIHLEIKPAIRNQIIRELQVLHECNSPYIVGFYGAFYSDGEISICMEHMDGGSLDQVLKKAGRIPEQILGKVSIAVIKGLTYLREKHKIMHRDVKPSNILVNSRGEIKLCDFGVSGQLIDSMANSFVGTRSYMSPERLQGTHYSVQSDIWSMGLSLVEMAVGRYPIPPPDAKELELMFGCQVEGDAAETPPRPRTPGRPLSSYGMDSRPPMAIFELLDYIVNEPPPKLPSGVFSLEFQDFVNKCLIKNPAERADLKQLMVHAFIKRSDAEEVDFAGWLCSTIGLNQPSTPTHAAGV
Chain of Protein kinase C theta type (Homo sapiens) (Q04759 whole entry, looked up): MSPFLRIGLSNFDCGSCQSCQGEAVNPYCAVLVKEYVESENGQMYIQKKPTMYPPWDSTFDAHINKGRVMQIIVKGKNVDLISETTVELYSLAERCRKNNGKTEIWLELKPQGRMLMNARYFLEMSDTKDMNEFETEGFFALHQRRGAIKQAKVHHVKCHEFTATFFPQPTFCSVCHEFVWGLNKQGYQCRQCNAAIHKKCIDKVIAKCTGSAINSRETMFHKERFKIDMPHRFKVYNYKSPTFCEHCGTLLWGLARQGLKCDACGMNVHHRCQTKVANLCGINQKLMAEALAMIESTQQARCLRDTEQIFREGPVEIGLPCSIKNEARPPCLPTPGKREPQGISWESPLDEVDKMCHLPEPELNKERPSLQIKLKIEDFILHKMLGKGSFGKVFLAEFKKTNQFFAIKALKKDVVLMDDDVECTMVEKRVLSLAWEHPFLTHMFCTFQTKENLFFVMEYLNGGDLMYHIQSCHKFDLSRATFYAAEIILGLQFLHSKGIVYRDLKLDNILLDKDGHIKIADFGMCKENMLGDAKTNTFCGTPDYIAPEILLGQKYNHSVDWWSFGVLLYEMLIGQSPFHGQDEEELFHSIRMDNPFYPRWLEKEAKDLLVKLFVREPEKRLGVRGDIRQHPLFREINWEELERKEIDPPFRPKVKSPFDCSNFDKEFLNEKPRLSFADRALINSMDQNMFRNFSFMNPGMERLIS
Chain of Dual specificity mitogen-activated protein kinase kinase 7 (Homo sapiens) (O14733 whole entry): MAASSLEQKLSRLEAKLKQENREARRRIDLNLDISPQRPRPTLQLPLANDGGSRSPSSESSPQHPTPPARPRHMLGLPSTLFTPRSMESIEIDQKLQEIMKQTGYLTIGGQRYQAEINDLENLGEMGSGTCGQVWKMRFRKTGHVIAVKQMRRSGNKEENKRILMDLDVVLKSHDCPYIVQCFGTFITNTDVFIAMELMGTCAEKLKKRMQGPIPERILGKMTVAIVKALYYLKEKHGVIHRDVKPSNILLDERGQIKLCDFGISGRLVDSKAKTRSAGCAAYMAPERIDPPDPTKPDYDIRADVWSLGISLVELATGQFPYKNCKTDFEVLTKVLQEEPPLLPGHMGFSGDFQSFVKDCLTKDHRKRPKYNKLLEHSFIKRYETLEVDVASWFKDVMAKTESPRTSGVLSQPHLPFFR
Chain of Mitogen-activated protein kinase 8 (Homo sapiens) (P45983 whole entry): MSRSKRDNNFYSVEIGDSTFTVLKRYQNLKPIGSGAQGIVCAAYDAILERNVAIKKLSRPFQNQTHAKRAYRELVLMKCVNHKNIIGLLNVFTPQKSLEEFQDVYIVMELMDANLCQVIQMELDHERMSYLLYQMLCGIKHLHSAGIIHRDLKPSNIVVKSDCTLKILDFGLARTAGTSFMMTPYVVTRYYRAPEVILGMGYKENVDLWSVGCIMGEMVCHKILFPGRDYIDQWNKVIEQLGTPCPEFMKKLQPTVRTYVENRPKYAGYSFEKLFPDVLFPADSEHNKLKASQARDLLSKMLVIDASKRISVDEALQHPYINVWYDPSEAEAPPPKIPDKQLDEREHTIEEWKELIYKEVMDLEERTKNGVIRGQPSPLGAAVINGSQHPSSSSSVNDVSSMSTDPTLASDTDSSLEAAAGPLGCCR

## Cn1ccc2ccc3c4[nH]c5c(CCCN[C@H]6CC[C@H](O)CC6)cccc5c4c4c(c3c21)C(=O)NC4=O
[1]
  Control: 70%
[2]
  Control: 99%
[3]
  Control: 58%
[4]
  Control: 87%
[5]
  Control: 112%
